The results in this text go back to ChEMBL document CHEMBL1154358, “Xanalteric acids I and II and related phenolic compounds from an endophytic Alternaria sp. isolated from the mangrove plant Sonneratia alba” (J Nat Prod, 2009).

SMILES strings stand for the structures. ≈ marks a conversion by molar mass, not a printed value. Calls of active or inactive are those of the source.

A short description of data set [1]: Cytotoxicity against mouse L5178Y cells assessed as cell viability at 10 ug/ml after 24 hrs by MTT assay. Format: cell-based. To be noted: read-out: Activity. The method in brief:
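Mouse lymphoma L5178Y cells; viability read by MTT tetrazolium microculture assay. Run as three independent experiments, each in triplicate. Medium with 0.1% (v/v) EtOH served as the negative control in every experiment.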
A general note: Formazan colour is commonly taken as a measure of viable cells.

A further data set concerns Pseudomonas aeruginosa. Briefly: Antibacterial activity against multidrug-resistant Pseudomonas aeruginosa by broth dilution method. Format: functional, organism-based. An outline of the steps:
(§1)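 Dilution assay following EUCAST criteria against multidrug-resistant bacterial or fungal strains. Compounds were tested from 250 down to 0.48 μg/mL. MIC was taken as the lowest concentration at which bacterial or fungal growth was inhibited.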
(Dilution methods test growth across graded concentrations, often in twofold steps.)

The subject of another data set is Enterobacter cloacae. Briefly: Antibacterial activity against multidrug-resistant Enterobacter cloacae by broth dilution method. Format: functional. An outline of the steps:
as §1

The subject of the next data set is Streptococcus pneumoniae. The data set is described as follows: Antibacterial activity against multidrug-resistant Streptococcus pneumoniae by broth dilution method. Format: functional. An outline of the steps: as §1
Another data set deals with Candida albicans. The data set is described as follows: Antifungal activity against multidrug-resistant Candida albicans by broth dilution method. In kind it is functional. An outline of the steps: as §1
The subject of the next data set is Aspergillus ficuum. The data set is described as follows: Antifungal activity against multidrug-resistant Aspergillus ficuum by broth dilution method. Format: functional.
For another data set, the system named is Aspergillus fumigatus. The data set is described as follows: Antifungal activity against multidrug-resistant Aspergillus fumigatus by broth dilution method. Format: functional, organism-based. An outline of the steps:
as §1

For another data set, the system named is Staphylococcus aureus. Briefly: Antibacterial activity against methicillin-resistant Staphylococcus aureus by broth dilution method. In kind it is functional. An outline of the steps: as §1
For the next data set, the system named is Acinetobacter baumannii. The data set is described as follows: Antibacterial activity against multidrug-resistant Acinetobacter baumannii by broth dilution method. In kind it is functional, organism-based.
A further data set relates to Escherichia coli. Briefly: Antibacterial activity against multidrug-resistant Escherichia coli by broth dilution method. Format: functional, organism-based. An outline of the steps:
as §1

In a further data set the test system is Pichia kudriavzevii. Briefly: Antifungal activity against multidrug-resistant Candida krusei by broth dilution method. In kind it is functional, organism-based. An outline of the steps:
as §1

A further data set relates to Enterococcus faecium. Briefly: Antibacterial activity against multidrug-resistant Enterococcus faecium by broth dilution method. Format: functional. An outline of the steps:
as §1

The next data set deals with Klebsiella pneumoniae. The data set is described as follows: Antibacterial activity against multidrug-resistant Klebsiella pneumoniae by broth dilution method. Format: functional, organism-based. An outline of the steps: as §1

As to `COc1cc(O)c(C(=O)O)c(-c2c(C)cc(C(=O)O)oc2=O)c1` [ALTERNARIAN ACID], in data set [1], the viability at 24 h, 10 ug/ml amounted to 99.2%. The result in the data set on Pseudomonas aeruginosa, in the data set on Enterobacter cloacae, with Streptococcus pneumoniae, with Candida albicans, in the data set on Aspergillus ficuum and in the data set with Aspergillus fumigatus was inactive. Moreover, the result in the data set on Staphylococcus aureus, with Acinetobacter baumannii, in the data set with Escherichia coli, in the data set with Pichia kudriavzevii, in the data set with Enterococcus faecium and in the data set with Klebsiella pneumoniae was inactive.
Consider `COc1cc(O)c2c(c1)C1=C[C@H](O)[C@@H](O)C[C@]1(C)OC2=O`, for which the result in the data set on Pseudomonas aeruginosa, with Enterobacter cloacae, with Streptococcus pneumoniae, with Candida albicans, in the data set with Aspergillus ficuum and in the data set on Aspergillus fumigatus was inactive. The result in the data set on Staphylococcus aureus, in the data set with Acinetobacter baumannii, with Escherichia coli, with Pichia kudriavzevii, in the data set with Enterococcus faecium and in the data set on Klebsiella pneumoniae was inactive.
As to `O=C1C[C@@H](O)[C@@H]2c3ccc(O)c4c3[C@@H](c3ccc(O)c1c32)[C@H](O)CC4=O`, the outcome with Pseudomonas aeruginosa, in the data set on Enterobacter cloacae, with Streptococcus pneumoniae, in the data set with Candida albicans, in the data set with Aspergillus ficuum and with Aspergillus fumigatus was inactive. In addition, the outcome with Staphylococcus aureus, in the data set on Acinetobacter baumannii, in the data set with Escherichia coli, with Pichia kudriavzevii, with Enterococcus faecium and with Klebsiella pneumoniae was inactive.
On to `COc1cc(O)c2c(=O)oc3cc(O)cc(C)c3c2c1`, for which the result with Pseudomonas aeruginosa, in the data set with Enterobacter cloacae, in the data set on Streptococcus pneumoniae, with Candida albicans, in the data set on Aspergillus ficuum and with Aspergillus fumigatus was inactive. For the same compound, the result in the data set with Staphylococcus aureus, in the data set on Acinetobacter baumannii, in the data set with Escherichia coli, with Pichia kudriavzevii, in the data set on Enterococcus faecium and with Klebsiella pneumoniae was inactive.
For the compound `O=C1C[C@H](O)[C@@H]2c3c(ccc(O)c31)-c1ccc(O)c3c1[C@@]2(O)CCC3=O`, the result with Pseudomonas aeruginosa, with Enterobacter cloacae, in the data set on Streptococcus pneumoniae, with Candida albicans, with Aspergillus ficuum and in the data set on Aspergillus fumigatus was inactive. For the same compound, the result in the data set on Staphylococcus aureus, with Acinetobacter baumannii, in the data set with Escherichia coli, with Pichia kudriavzevii, with Enterococcus faecium and in the data set on Klebsiella pneumoniae was inactive.
For orientation: MIC means the lowest concentration found to suppress growth. With `COc1cc(O)c(C(=O)O)c(-c2cc(O)c(O)cc2C)c1` [ALTENUSIN], the outcome with Pseudomonas aeruginosa, in the data set on Aspergillus fumigatus, in the data set with Acinetobacter baumannii, in the data set with Escherichia coli, in the data set on Pichia kudriavzevii and in the data set on Klebsiella pneumoniae was inactive. Also, the MIC with Enterobacter cloacae turned out to be 125 µg/mL (≈ 431 µM); with Streptococcus pneumoniae, 31.2 µg/mL (≈ 108 µM); against Candida albicans, 125 µg/mL (≈ 431 µM); with Aspergillus ficuum it was 62.5 µg/mL; in the data set on Staphylococcus aureus, 31.2 µg/mL (≈ 108 µM); against Enterococcus faecium, 62.5 µg/mL (≈ 215 µM).
As to `O=C1C[C@@H](O)[C@H]2c3c(ccc(O)c31)-c1ccc(O)c3c1[C@]2(O)C=CC3=O`, the result in the data set on Pseudomonas aeruginosa, in the data set on Enterobacter cloacae, in the data set with Streptococcus pneumoniae, in the data set on Candida albicans, in the data set on Aspergillus ficuum and with Aspergillus fumigatus was inactive. Moreover, the outcome in the data set on Staphylococcus aureus, in the data set with Acinetobacter baumannii, in the data set on Escherichia coli, with Pichia kudriavzevii, in the data set with Enterococcus faecium and in the data set with Klebsiella pneumoniae was inactive.
For `O=C1C=Cc2c3c4c(c(O)ccc4c4ccc(O)c1c24)OC(O)(C(=O)O)C3` (centres undefined) [XANALTERIC ACID II], in data set [1], the viability at 24 h, 10 ug/ml came to 87.5%. The outcome with Pseudomonas aeruginosa, in the data set with Aspergillus fumigatus, with Acinetobacter baumannii, with Escherichia coli, with Pichia kudriavzevii and with Klebsiella pneumoniae was inactive. The same compound had an MIC in the data set with Staphylococcus aureus of 250 µg/mL (≈ 686 µM).
Regarding `Cc1cc(O)cc2oc(=O)c3c(O)cc(O)cc3c12`, the MIC entry in the data set on Pseudomonas aeruginosa, with Aspergillus fumigatus, with Acinetobacter baumannii, in the data set with Escherichia coli, with Pichia kudriavzevii and in the data set on Klebsiella pneumoniae was “inactive” in each case. Also, the outcome in the data set on Enterobacter cloacae, in the data set on Streptococcus pneumoniae, in the data set with Candida albicans, with Aspergillus ficuum, in the data set with Staphylococcus aureus and in the data set on Enterococcus faecium was inactive.
As for `O=C1C=Cc2c3c4c(c(O)ccc4c4ccc(O)c1c24)OC(C(=O)O)C3O` (centres undefined) [XANALTERIC ACID I], the viability at 24 h, 10 ug/ml in data set [1] was determined as 45%. In addition, the result in the data set with Pseudomonas aeruginosa, in the data set on Aspergillus fumigatus, in the data set on Acinetobacter baumannii, with Escherichia coli, with Pichia kudriavzevii and in the data set with Klebsiella pneumoniae was inactive. Further, the MIC in the data set with Staphylococcus aureus is 125 µg/mL (≈ 343 µM).
With `COc1cc(O)c2c(c1)C1C[C@H](O)[C@@H](O)C[C@@]1(C)OC2=O` (some centres undefined), the outcome with Pseudomonas aeruginosa, in the data set on Enterobacter cloacae, with Streptococcus pneumoniae, with Candida albicans, with Aspergillus ficuum and in the data set on Aspergillus fumigatus was inactive. Moreover, the result in the data set with Staphylococcus aureus, in the data set on Acinetobacter baumannii, with Escherichia coli, in the data set on Pichia kudriavzevii, with Enterococcus faecium and with Klebsiella pneumoniae was inactive.
As for `COc1c(CC(C)O)c2c3c(CC(C)O)c(OC)c(=O)c4c(O)cc5c(c6c(cc(O)c(c1=O)c62)OCO5)c43` (centres undefined), the outcome in the data set on Pseudomonas aeruginosa, in the data set on Enterobacter cloacae, with Streptococcus pneumoniae, with Candida albicans, in the data set on Aspergillus ficuum and with Aspergillus fumigatus was inactive. The outcome with Staphylococcus aureus, in the data set with Acinetobacter baumannii, in the data set on Escherichia coli, with Pichia kudriavzevii, in the data set on Enterococcus faecium and in the data set on Klebsiella pneumoniae was inactive.
On to `COc1c(CC(C)O)c2c3c(CC(C)O)c(C(=O)O)oc4c(O)cc5c(c6c(cc(O)c(c1=O)c62)OCO5)c43` (centres undefined), for which the outcome in the data set on Pseudomonas aeruginosa, in the data set on Enterobacter cloacae, with Streptococcus pneumoniae, in the data set on Candida albicans, with Aspergillus ficuum and in the data set with Aspergillus fumigatus was inactive. The outcome in the data set with Staphylococcus aureus, with Acinetobacter baumannii, in the data set with Escherichia coli, with Pichia kudriavzevii, with Enterococcus faecium and in the data set on Klebsiella pneumoniae was inactive.
